Experimental data reported in ChEMBL document CHEMBL5058577, “EUbOPEN Chemogenomics Library 2 (Multiplex)” (2022).

Test system: U2OS
Assay: Multiplex assay against U2OS
Type: toxicity, cell-based
Conditions: human
Outline: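 Cells stained live at seeding with Hoechst33342, BioTracker Green Microtubule Cytoskeleton Dye, MitoTracker Red and Annexin V Alexa Fluor 680 were imaged on a CQ1 microscope at 37°C and 5% CO2 after compound addition. Their classification by CellPathfinder machine-learning gating ran from Hoechst high-intensity objects versus normal cells, to healthy, pyknosed or fragmented nuclei among normal cells, to mitotic or apoptotic among pyknosed cells. Tubulin, mitochondrial-mass and membrane-permeability phenotypes are per cents of healthy-nucleus cells.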

[1] = 12 h, 1 µM, compound concentration 1 uM, replicate 1
[2] = 12 h, 1 µM, compound concentration 1 uM, replicate 2
[3] = 12 h, 10 µM, compound concentration 10 uM, replicate 1
[4] = 12 h, 10 µM, compound concentration 10 uM, replicate 2
[5] = 24 h, 1 µM, compound concentration 1 uM, replicate 1
[6] = 24 h, 1 µM, compound concentration 1 uM, replicate 2
[7] = 24 h, 10 µM, compound concentration 10 uM, replicate 1
[8] = 24 h, 10 µM, compound concentration 10 uM, replicate 2
[9] = 48 h, 1 µM, compound concentration 1 uM, replicate 1
[10] = 48 h, 1 µM, compound concentration 1 uM, replicate 2
[11] = 48 h, 10 µM, compound concentration 10 uM, replicate 1
[12] = 48 h, 10 µM, compound concentration 10 uM, replicate 2

COc1c(Nc2ccc(S(C)(=O)=O)nc2C)ncnc1OC1CCN(C(=O)OC(C)C)CC1 [ADP-597]
Population Apoptotic (%) [1]: 82%
Population Fragmented Nuclei (%) [1]: 23%
Population Healthy Nuclei (%) [1]: 68%
Population Hoechst High Intensity Objects (%) [1]: 2%
Population Membrane Permeable-Phenotype (%) [1]: 7%
Population Mitochondria Different-Phenotype (%) [1]: 1%
Population Mitotic Cells (%) [1]: 17%
Population Normal (%) [1]: 97%
Population Pyknosed Nuclei (%) [1]: 8%
Population Tubulin-Different-Phenotype (%) [1]: 5%
Total Cell Count [1]: 208
Population Apoptotic (%) [2]: 75%
Population Fragmented Nuclei (%) [2]: 13%
Population Healthy Nuclei (%) [2]: 78%
Population Hoechst High Intensity Objects (%) [2]: 3%
Population Membrane Permeable-Phenotype (%) [2]: 11%
Population Mitotic Cells (%) [2]: 25%
Population Normal (%) [2]: 96%
Population Tubulin-Different-Phenotype (%) [2]: 2%
Total Cell Count [2]: 95
Population Apoptotic (%) [3]: 93%
Population Fragmented Nuclei (%) [3]: 27%
Population Healthy Nuclei (%) [3]: 60%
Population Hoechst High Intensity Objects (%) [3]: 8%
Population Membrane Permeable-Phenotype (%) [3]: 7%
Population Mitochondria Different-Phenotype (%) [3]: 2%
Population Mitotic Cells (%) [3]: 6%
Population Normal (%) [3]: 91%
Population Pyknosed Nuclei (%) [3]: 11%
Population Tubulin-Different-Phenotype (%) [3]: 4%
Total Cell Count [3]: 266
Population Apoptotic (%) [4]: 85%
Population Fragmented Nuclei (%) [4]: 10%
Population Healthy Nuclei (%) [4]: 77%
Population Hoechst High Intensity Objects (%) [4]: 4%
Population Mitochondria Different-Phenotype (%) [4]: 3%
Population Mitotic Cells (%) [4]: 14%
Population Normal (%) [4]: 95%
Population Tubulin-Different-Phenotype (%) [4]: 1%
Total Cell Count [4]: 128
Population Apoptotic (%) [5]: 88%
Population Fragmented Nuclei (%) [5]: 24%
Population Healthy Nuclei (%) [5]: 67%
Population Hoechst High Intensity Objects (%) [5]: 3%
Population Membrane Permeable-Phenotype (%) [5]: 7%
Population Mitochondria Different-Phenotype (%) [5]: 3%
Population Mitotic Cells (%) [5]: 11%
Population Normal (%) [5]: 96%
Population Pyknosed Nuclei (%) [5]: 7%
Population Tubulin-Different-Phenotype (%) [5]: 3%
Total Cell Count [5]: 239
Population Apoptotic (%) [6]: 80%
Population Fragmented Nuclei (%) [6]: 12%
Population Healthy Nuclei (%) [6]: 79%
Population Membrane Permeable-Phenotype (%) [6]: 8%
Population Mitotic Cells (%) [6]: 20%
Population Pyknosed Nuclei (%) [6]: 8%
Population Tubulin-Different-Phenotype (%) [6]: 5%
Total Cell Count [6]: 129
Population Apoptotic (%) [7]: 88%
Population Fragmented Nuclei (%) [7]: 30%
Population Healthy Nuclei (%) [7]: 61%
Population Hoechst High Intensity Objects (%) [7]: 6%
Population Membrane Permeable-Phenotype (%) [7]: 8%
Population Mitochondria Different-Phenotype (%) [7]: 2%
Population Mitotic Cells (%) [7]: 12%
Population Normal (%) [7]: 93%
Population Pyknosed Nuclei (%) [7]: 8%
Population Tubulin-Different-Phenotype (%) [7]: 4%
Total Cell Count [7]: 305
Population Apoptotic (%) [8]: 83%
Population Fragmented Nuclei (%) [8]: 11%
Population Healthy Nuclei (%) [8]: 80%
Population Hoechst High Intensity Objects (%) [8]: 5%
Population Membrane Permeable-Phenotype (%) [8]: 6%
Population Mitochondria Different-Phenotype (%) [8]: 4%
Population Mitotic Cells (%) [8]: 16%
Population Normal (%) [8]: 94%
Population Tubulin-Different-Phenotype (%) [8]: 1%
Total Cell Count [8]: 155
Population Apoptotic (%) [9]: 80%
Population Fragmented Nuclei (%) [9]: 19%
Population Healthy Nuclei (%) [9]: 72%
Population Hoechst High Intensity Objects (%) [9]: 2%
Population Membrane Permeable-Phenotype (%) [9]: 6%
Population Mitochondria Different-Phenotype (%) [9]: 5%
Population Mitotic Cells (%) [9]: 19%
Population Normal (%) [9]: 97%
Population Pyknosed Nuclei (%) [9]: 7%
Population Tubulin-Different-Phenotype (%) [9]: 2%
Total Cell Count [9]: 339
Population Apoptotic (%) [10]: 81%
Population Fragmented Nuclei (%) [10]: 20%
Population Healthy Nuclei (%) [10]: 67%
Population Membrane Permeable-Phenotype (%) [10]: 5%
Population Mitochondria Different-Phenotype (%) [10]: 4%
Population Mitotic Cells (%) [10]: 18%
Population Pyknosed Nuclei (%) [10]: 12%
Total Cell Count [10]: 185
Population Apoptotic (%) [11]: 79%
Population Fragmented Nuclei (%) [11]: 24%
Population Healthy Nuclei (%) [11]: 62%
Population Hoechst High Intensity Objects (%) [11]: 6%
Population Membrane Permeable-Phenotype (%) [11]: 6%
Population Mitochondria Different-Phenotype (%) [11]: 4%
Population Mitotic Cells (%) [11]: 20%
Population Normal (%) [11]: 93%
Population Pyknosed Nuclei (%) [11]: 13%
Population Tubulin-Different-Phenotype (%) [11]: 2%
Total Cell Count [11]: 356
Population Apoptotic (%) [12]: 92%
Population Fragmented Nuclei (%) [12]: 10%
Population Healthy Nuclei (%) [12]: 77%
Population Hoechst High Intensity Objects (%) [12]: 3%
Population Membrane Permeable-Phenotype (%) [12]: 4%
Population Mitochondria Different-Phenotype (%) [12]: 0%
Population Mitotic Cells (%) [12]: 8%
Population Normal (%) [12]: 96%
Population Pyknosed Nuclei (%) [12]: 11%
Total Cell Count [12]: 223

COc1cc(Nc2ncc3c(n2)-c2ccc(Cl)cc2C(c2c(F)cccc2OC)=NC3)ccc1C(=O)O [ALISERTIB]
Population Apoptotic (%) [1]: 63%
Population Fragmented Nuclei (%) [1]: 23%
Population Healthy Nuclei (%) [1]: 65%
Population Hoechst High Intensity Objects (%) [1]: 1%
Population Membrane Permeable-Phenotype (%) [1]: 4%
Population Mitochondria Different-Phenotype (%) [1]: 3%
Population Mitotic Cells (%) [1]: 36%
Population Normal (%) [1]: 98%
Population Pyknosed Nuclei (%) [1]: 10%
Population Tubulin-Different-Phenotype (%) [1]: 3%
Population Apoptotic (%) [2]: 71%
Population Fragmented Nuclei (%) [2]: 35%
Population Healthy Nuclei (%) [2]: 55%
Population Hoechst High Intensity Objects (%) [2]: 4%
Population Membrane Permeable-Phenotype (%) [2]: 8%
Population Mitochondria Different-Phenotype (%) [2]: 4%
Population Mitotic Cells (%) [2]: 28%
Population Normal (%) [2]: 95%
Population Pyknosed Nuclei (%) [2]: 8%
Population Tubulin-Different-Phenotype (%) [2]: 11%
Population Apoptotic (%) [3]: 79%
Population Fragmented Nuclei (%) [3]: 31%
Population Healthy Nuclei (%) [3]: 57%
Population Hoechst High Intensity Objects (%) [3]: 3%
Population Membrane Permeable-Phenotype (%) [3]: 11%
Population Mitochondria Different-Phenotype (%) [3]: 5%
Population Mitotic Cells (%) [3]: 20%
Population Normal (%) [3]: 96%
Population Pyknosed Nuclei (%) [3]: 11%
Population Tubulin-Different-Phenotype (%) [3]: 4%
Population Apoptotic (%) [4]: 71%
Population Fragmented Nuclei (%) [4]: 12%
Population Healthy Nuclei (%) [4]: 82%
Population Hoechst High Intensity Objects (%) [4]: 2%
Population Membrane Permeable-Phenotype (%) [4]: 5%
Population Mitochondria Different-Phenotype (%) [4]: 1%
Population Mitotic Cells (%) [4]: 28%
Population Normal (%) [4]: 97%
Population Pyknosed Nuclei (%) [4]: 5%
Population Tubulin-Different-Phenotype (%) [4]: 0%
Population Apoptotic (%) [5]: 78%
Population Fragmented Nuclei (%) [5]: 26%
Population Healthy Nuclei (%) [5]: 64%
Population Hoechst High Intensity Objects (%) [5]: 1%
Population Membrane Permeable-Phenotype (%) [5]: 9%
Population Mitochondria Different-Phenotype (%) [5]: 4%
Population Mitotic Cells (%) [5]: 21%
Population Normal (%) [5]: 98%
Population Pyknosed Nuclei (%) [5]: 8%
Population Tubulin-Different-Phenotype (%) [5]: 5%
Population Apoptotic (%) [6]: 75%
Population Fragmented Nuclei (%) [6]: 20%
Population Healthy Nuclei (%) [6]: 63%
Population Hoechst High Intensity Objects (%) [6]: 2%
Population Membrane Permeable-Phenotype (%) [6]: 6%
Population Mitochondria Different-Phenotype (%) [6]: 2%
Population Mitotic Cells (%) [6]: 25%
Population Normal (%) [6]: 97%
Population Pyknosed Nuclei (%) [6]: 15%
Population Tubulin-Different-Phenotype (%) [6]: 2%
Population Apoptotic (%) [7]: 84%
Population Fragmented Nuclei (%) [7]: 30%
Population Healthy Nuclei (%) [7]: 55%
Population Hoechst High Intensity Objects (%) [7]: 4%
Population Membrane Permeable-Phenotype (%) [7]: 13%
Population Mitochondria Different-Phenotype (%) [7]: 5%
Population Mitotic Cells (%) [7]: 15%
Population Normal (%) [7]: 95%
Population Pyknosed Nuclei (%) [7]: 13%
Population Tubulin-Different-Phenotype (%) [7]: 4%
Population Apoptotic (%) [8]: 90%
Population Fragmented Nuclei (%) [8]: 12%
Population Healthy Nuclei (%) [8]: 77%
Population Membrane Permeable-Phenotype (%) [8]: 9%
Population Mitochondria Different-Phenotype (%) [8]: 4%
Population Mitotic Cells (%) [8]: 9%
Population Pyknosed Nuclei (%) [8]: 9%
Population Tubulin-Different-Phenotype (%) [8]: 5%
Population Apoptotic (%) [9]: 85%
Population Fragmented Nuclei (%) [9]: 28%
Population Healthy Nuclei (%) [9]: 59%
Population Hoechst High Intensity Objects (%) [9]: 3%
Population Membrane Permeable-Phenotype (%) [9]: 6%
Population Mitochondria Different-Phenotype (%) [9]: 5%
Population Mitotic Cells (%) [9]: 14%
Population Normal (%) [9]: 96%
Population Pyknosed Nuclei (%) [9]: 12%
Population Tubulin-Different-Phenotype (%) [9]: 3%
Population Apoptotic (%) [10]: 78%
Population Fragmented Nuclei (%) [10]: 29%
Population Healthy Nuclei (%) [10]: 53%
Population Membrane Permeable-Phenotype (%) [10]: 11%
Population Mitochondria Different-Phenotype (%) [10]: 6%
Population Mitotic Cells (%) [10]: 21%
Population Pyknosed Nuclei (%) [10]: 17%
Population Tubulin-Different-Phenotype (%) [10]: 4%
Population Apoptotic (%) [11]: 88%
Population Fragmented Nuclei (%) [11]: 34%
Population Healthy Nuclei (%) [11]: 44%
Population Hoechst High Intensity Objects (%) [11]: 9%
Population Membrane Permeable-Phenotype (%) [11]: 16%
Population Mitochondria Different-Phenotype (%) [11]: 9%
Population Mitotic Cells (%) [11]: 11%
Population Normal (%) [11]: 90%
Population Pyknosed Nuclei (%) [11]: 21%
Population Tubulin-Different-Phenotype (%) [11]: 9%
Population Fragmented Nuclei (%) [12]: 16%
Population Healthy Nuclei (%) [12]: 70%
Population Hoechst High Intensity Objects (%) [12]: 5%
Population Membrane Permeable-Phenotype (%) [12]: 7%
Population Mitochondria Different-Phenotype (%) [12]: 3%
Population Normal (%) [12]: 94%
Population Pyknosed Nuclei (%) [12]: 13%
Population Tubulin-Different-Phenotype (%) [12]: 2%
